In ChEMBL document CHEMBL4371093, “Divirensols: Sesquiterpene Dimers from the Australian Termite Nest-Derived Fungus Trichoderma virens CMB-TN16” (J Nat Prod, 2019):
The source made the active and inactive calls. The rule behind the calls is not given here.

Key:
NCI-H460 = assay: Growth inhibition of human NCI-H460 cells up to 30 uM after 48 hrs by MTT assay; type: functional, cell-based
In short: (§1)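 Adherent cells grown with 10% FBS, 2 mM L-glutamine and penicillin/streptomycin at 37 °C, 5% CO2. Seeded at 3000 cells/well and attached for 18 h. Compound added at a final 30 μM in 1% DMSO for 48 h. MTT then added (final 0.5 mg/mL) for 4 h, formazan dissolved in DMSO, absorbance read at 580 nm. Negative control 1% DMSO, doxorubicin positive control. Run in duplicate. IC50 versus negative control.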

Staphylococcus aureus = assay: Antibacterial activity against Staphylococcus aureus ATCC 25923 up to 30 uM after 24 hrs by spectrophotometric method; type: functional, organism-based
In short: (§2)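 Bacteria grown on tryptic soy agar at 37 °C for 24 h. One colony moved to tryptic soy broth and adjusted to 10^4−10^5 CFU/mL. Compound in DMSO, diluted with water to a 600 μM stock in 20% DMSO, then added to broth at a final 30 μM in 1% DMSO. Incubated 37 °C for 24 h, OD600 read. Rifampicin positive control. IC50 taken as 50% growth inhibition.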

Escherichia coli = assay: Antibacterial activity against Escherichia coli ATCC 25922 up to 30 uM after 24 hrs by spectrophotometric method; type: functional, organism-based; in short: as §2
Bacillus spizizenii = assay: Antibacterial activity against Bacillus subtilis ATCC 6633 up to 30 uM after 24 hrs by spectrophotometric method; type: functional, organism-based; in short: as §2
SW-620 = assay: Growth inhibition of human SW620 cells up to 30 uM after 48 hrs by MTT assay; type: functional, cell-based; in short: as §1
HeLa = assay: Growth inhibition of human HeLa cells; type: functional; details: read-out: LD50 (the source's name)
MCF7 = assay: Growth inhibition of human MCF7 cells; type: functional; details: read-out: LD50 (the source's name)
[1] = Inhibition of DNA polymerase (unknown origin); parameters: species or system Homo sapiens

Structure (SMILES): CC(C)[C@H]1CC[C@@](O)(COC(=O)/C(=C/[C@@H]2[C@@H](C(C)C)CC[C@@]3(O)COC(=O)[C@@H]23)CO)[C@H]2C(=O)OCC(C(=O)O)=C[C@H]12
- growth inhibition (GI) (NCI-H460): inactive
- Activity (Staphylococcus aureus): inactive
- Activity (Escherichia coli): inactive
- Activity (Bacillus spizizenii): inactive
- growth inhibition (GI) (SW-620): inactive

Structure (SMILES): CC(C)[C@H]1CC[C@@]2(OC(=O)/C(=C/[C@H]3C4=C(CC[C@@H]3C(C)C)COC4=O)CO)COC(=O)[C@H]2[C@@H]1/C=C(\CO)C(=O)O
- growth inhibition (GI) (NCI-H460): inactive
- Activity (Staphylococcus aureus): inactive
- Activity (Escherichia coli): inactive
- Activity (Bacillus spizizenii): inactive
- growth inhibition (GI) (SW-620): inactive

Structure (SMILES): CC(=O)OC/C(=C\[C@H]1C=C(CO)CC[C@@H]1C(C)C)C(=O)O
- growth inhibition (GI) (NCI-H460): inactive
- Activity (Staphylococcus aureus): inactive
- Activity (Escherichia coli): inactive
- Activity (Bacillus spizizenii): inactive
- growth inhibition (GI) (SW-620): inactive

Structure (SMILES): CC(C)[C@H]1CC[C@@](O)(COC(=O)/C(=C/[C@H]2C3=C(CC[C@@H]2C(C)C)COC3=O)CO)[C@@H](C(=O)O)[C@@H]1/C=C(\CO)C(=O)O
- growth inhibition (GI) (NCI-H460): inactive
- Activity (Staphylococcus aureus): inactive
- Activity (Escherichia coli): inactive
- Activity (Bacillus spizizenii): inactive
- growth inhibition (GI) (SW-620): inactive

Structure (SMILES): CC(C)[C@H]1CC[C@@](O)(COC(=O)/C(=C/[C@H]2C=C(CO)CC[C@@H]2C(C)C)CO)[C@H]2C(=O)OCC(C(=O)O)=C[C@H]12
- growth inhibition (GI) (NCI-H460): inactive
- Activity (Staphylococcus aureus): inactive
- Activity (Escherichia coli): inactive
- Activity (Bacillus spizizenii): inactive
- growth inhibition (GI) (SW-620): inactive

Structure (SMILES): CC(C)[C@H]1CC[C@@]2(OC(=O)/C(=C/[C@H]3C=C(CO)CC[C@@H]3C(C)C)CO)COC(=O)[C@H]2[C@@H]1/C=C(\CO)C(=O)O
- growth inhibition (GI) (NCI-H460): inactive
- Activity (Staphylococcus aureus): inactive
- Activity (Escherichia coli): inactive
- Activity (Bacillus spizizenii): inactive
- growth inhibition (GI) (SW-620): inactive

Structure (SMILES): CC(C)[C@H]1CCC(CO)=C[C@@H]1/C=C(\CO)C(=O)O
- growth inhibition (GI) (NCI-H460): inactive
- Activity (Staphylococcus aureus): inactive
- Activity (Escherichia coli): inactive
- Activity (Bacillus spizizenii): inactive
- growth inhibition (GI) (SW-620): inactive

Structure (SMILES): CC(C)[C@H]1CC[C@@](O)(COC(=O)/C(=C/[C@H]2C3=C(CC[C@@H]2C(C)C)COC3=O)CO)[C@H]2C(=O)OCC(C(=O)O)=C[C@H]12
- growth inhibition (GI) (NCI-H460): inactive
- Activity (Staphylococcus aureus): inactive
- Activity (Escherichia coli): inactive
- Activity (Bacillus spizizenii): inactive
- growth inhibition (GI) (SW-620): inactive

Structure (SMILES): CC(C)[C@H]1CC[C@@](O)(COC(=O)C2=C[C@H]3[C@@H](OC2)[C@H](CO)CC[C@@H]3C(C)C)[C@H]2C(=O)OCC(C(=O)O)=C[C@H]12
- growth inhibition (GI) (NCI-H460): inactive
- Activity (Staphylococcus aureus): inactive
- Activity (Escherichia coli): inactive
- Activity (Bacillus spizizenii): inactive
- growth inhibition (GI) (SW-620): inactive

Structure (SMILES): CC(=O)OCC1=C[C@H](/C=C(\CO)C(=O)O)[C@@H](C(C)C)CC1
- growth inhibition (GI) (NCI-H460): inactive
- Activity (Staphylococcus aureus): inactive
- Activity (Escherichia coli): inactive
- Activity (Bacillus spizizenii): inactive
- growth inhibition (GI) (SW-620): inactive

Structure (SMILES): CC(C)C1CCC(O)(COC(=O)C2=CC3C(C(C)C)CCC4(CO4)C3C(=O)OC2)C2C(=O)OCC(C(=O)O)=CC12 (stereo not drawn)
- CC50 (HeLa): 33 µM
- CC50 (MCF7): 31.6 µM
- IC50 [1]: 30.8 µM
